The source of these data is ChEMBL document CHEMBL1139250, “2,6,9-Trisubstituted purine derivatives as protein A mimetics for the treatment of autoimmune diseases” (Bioorg Med Chem Lett, 2009).

SMILES strings stand for the structures. Calls of active or inactive are those of the source. The rule behind the calls is not given here.

Biological target in one test: not listed separately
As to the kind of experiment: (§1) Displacement of protein A from human IgG antibody by competitive ELISA. The gist of the method:
(§2)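 Competitive ELISA in which test compounds compete with protein A for binding to human IgG; IC50 determined in PBS.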
A general note: In an ELISA, binding on a coated surface is turned into a signal by an enzyme label.
For `Nc1ccc(CCn2cnc3c(Nc4cccc(N)c4)nc(NC4CCC4)nc32)cc1`, the IC50 (commonly the concentration needed to halve the response being measured) amounted to 2.3 µM.

With `Nc1cccc(Nc2ncnc3c2ncn3CCOc2ccccc2)c1`, the IC50 is 0.2 µM.

`Nc1cccc(Nc2ncnc3c2ncn3CCc2cccc(F)c2)c1` returned an IC50 of 0.5 µM.

Regarding `Nc1ccc(CCn2cnc3c(Nc4cccc(N)c4)nc(N)nc32)cc1`, the IC50 amounted to 13 µM.

The molecule `Cc1ccc(CCn2cnc3c(Nc4cccc(N)c4)ncnc32)cc1` yielded an IC50 of 1.5 µM.

`Nc1cccc(Nc2ncnc3c2ncn3CCOc2ccc(F)cc2)c1` registered an IC50 of 0.3 µM.

Molecule `Nc1cccc(CCn2cnc3c(Nc4cccc(N)c4)ncnc32)c1` returned an IC50 of 5.1 µM.

Consider `CC(C)CNc1nc(Nc2cccc(N)c2)c2ncn(CCc3ccc(N)cc3)c2n1`, for which the IC50 was 22 µM.

The molecule `Nc1ccc(CCn2cnc3c(Nc4cccc(N)c4)nc(NCCCCCCO)nc32)cc1` yielded a half-maximal inhibitory concentration (IC50) of 4.8 µM.

Molecule `CC(Nc1nc(Nc2cccc(N)c2)c2ncn(CCc3ccc(N)cc3)c2n1)c1cccc(N)c1` (configuration not stated) came in with a concentration for half-maximal inhibition (IC50) of 14 µM.

In turn, `Nc1ccc(CCn2cnc3c(Nc4cccc(N)c4)ncnc32)cc1` gave an IC50 of 1 µM.

In turn, `Nc1cccc(Nc2ncnc3c2ncn3Cc2cccc(F)c2)c1` displayed a half-inhibitory concentration (IC50) of 1.8 µM.

`Nc1cccc(Nc2ncnc3c2ncn3CCOc2ccc(Cl)cc2)c1` registered an IC50 of 0.5 µM.

As for `Nc1ccc(CCn2cnc3c(Nc4cccc(N)c4)nc(NC4CCCC4)nc32)cc1`, the IC50 was 0.2 µM.

Molecule `Nc1ccc(CCn2cnc3c(Nc4cccc(N)c4)nc(NC4CC4)nc32)cc1` yielded an IC50 of 13 µM.

`Nc1cccc(Nc2ncnc3c2ncn3CCc2ccccc2)c1` had an IC50 of 2.3 µM.

`Nc1cccc(Nc2ncnc3c2ncn3CCc2ccc(Cl)cc2)c1` displayed an IC50 of 3.6 µM.

For `Nc1cccc(Nc2ncnc3c2ncn3Cc2ccc(F)cc2)c1`, the half-maximal inhibitory concentration (IC50) worked out at 1.7 µM.

For the molecule `Nc1ccc(CCn2cnc3c(Nc4cccc(N)c4)nc(NC4CCCCC4)nc32)cc1`, the IC50 stood at 9 µM.

Take `CC(C)(C)CNc1nc(Nc2cccc(N)c2)c2ncn(CCc3ccc(N)cc3)c2n1`: the IC50 came to 6 µM.

As to `Nc1ccc(Cn2cnc3c(Nc4cccc(N)c4)ncnc32)cc1`, the IC50 turned out to be 0.2 µM.

`Nc1cccc(Nc2ncnc3c2ncn3CCc2ccc(F)cc2)c1` yielded an IC50 of 0.6 µM.

`COC(=O)c1ccc(Cn2cnc3c(Nc4cccc(N)c4)ncnc32)cc1` came in with a half-inhibitory concentration (IC50) of 0.3 µM.

Regarding `CC(C)Nc1nc(Nc2cccc(N)c2)c2ncn(CCc3ccc(N)cc3)c2n1`, the IC50 was 1.1 µM.

As to `CC(c1cccc(F)c1)n1cnc2c(Nc3cccc(N)c3)ncnc21` (configuration not stated), the IC50 amounted to 0.2 µM.

Regarding `Nc1cccc(Nc2ncnc3c2ncn3Cc2ccc(Cl)cc2)c1`, the IC50 was determined as 0.5 µM.

The molecule `Nc1cccc(Nc2ncnc3c2ncn3Cc2cccc(Cl)c2)c1` returned an IC50 of 0.4 µM.

`Nc1cccc(Nc2ncnc3c2ncn3CCc2ccc3ccccc3c2)c1` showed an IC50 of 12.5 µM.

In the case of `Nc1ccc(CCn2cnc3c(Nc4cccc(N)c4)nc(NCC4CC4)nc32)cc1`, the IC50 amounted to 0.6 µM.

As to `Nc1cccc(Nc2ncnc3c2ncn3CC2CC2)c1`, the IC50 is 0.4 µM.

In turn, `Nc1cccc(Nc2ncnc3c2ncn3CCCOc2ccccc2)c1` returned an IC50 of 0.6 µM.

With `Nc1ccc(CCn2cnc3c(Nc4cccc(N)c4)nc(NCCO)nc32)cc1`, the concentration for half-maximal inhibition (IC50) came to 64 µM.

Turning to `Nc1ccc(CCn2cnc3c(Nc4cccc(N)c4)nc(NCc4ccccc4)nc32)cc1`, the half-inhibitory concentration (IC50) was determined as 1.8 µM.

Another test is filed under the species Homo sapiens. The description is as §1. Put shortly:
as §2
In the case of `NCCNc1nc(Nc2cccc(N)c2)c2ncn(CCc3ccc(N)cc3)c2n1`, the outcome was inactive.

`Nc1ccc(CCn2cnc3c(Nc4cccc(N)c4)nc(F)nc32)cc1`: the result was inactive.

For `Nc1ccc(CCn2cnc3c(Nc4cccc(F)c4)ncnc32)cc1`, the result was inactive.

As to `Nc1ccc(CCn2cnc3c(NC4CCNC4)ncnc32)cc1` (configuration not stated), the outcome was inactive.

As to `Nc1ccc(CCn2cnc3c(NC4CCCC(N)C4)ncnc32)cc1` (configuration not stated), the outcome was inactive.

With `Nc1ccc(CCn2cnc3c(NCC4CCCNC4)ncnc32)cc1` (configuration not stated), the outcome was inactive.

Take `Nc1ccc(CCn2cnc3c(N4CCNCC4)ncnc32)cc1`: the outcome was inactive.

For the molecule `Nc1ccc(CCn2cnc3c(Nc4cccc(N)c4)nc(NCCCCO)nc32)cc1`, the result was inactive.

With `Nc1cccc(Nc2ncnc3c2ncn3CCc2ccc(O)cc2)c1`, the result was inactive.

`COc1cccc(Nc2ncnc3c2ncn3CCc2ccc(N)cc2)c1`: the result was inactive.

For a further test, the system named is Mus musculus. Nature of the test: Effect on oxazolone-induced delayed type hypersensitivity in mouse assessed as ear thickness at 50 mg/kg, iv after 7 days challenged with oxazolone on day 3. Format: functional. Put shortly:
(§3)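 Mice dosed intravenously with vehicle or test compound at 50 mg/kg on days 0, 1 and 2. Oxazolone (50 ll) applied to the right ear surface, first challenge day 3, second day 10. Ear thickness measured days 4–7 and 11–14; redness and crust formation also observed. Mice sacrificed day 14.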
For the molecule `CN(Cc1cnc2nc(N)nc(N)c2n1)c1ccc(C(=O)N[C@@H](CCC(=O)O)C(=O)O)cc1` [METHOTREXATE], the Activity turned out to be 0.17 mm.

`Nc1ccc(CCn2cnc3c(Nc4cccc(N)c4)ncnc32)cc1`: the Activity is listed as 0.19 mm.

Another test has as its system Mus musculus. As to the kind of experiment: Effect on oxazolone-induced delayed type hypersensitivity in mouse assessed as ear thickness at 50 mg/kg, iv after 14 days challenged with oxazolone on day 10. Format: functional. Put shortly:
as §3
With `CN(Cc1cnc2nc(N)nc(N)c2n1)c1ccc(C(=O)N[C@@H](CCC(=O)O)C(=O)O)cc1` [METHOTREXATE], the Activity came out at 0.46 mm.

For the molecule `Nc1ccc(CCn2cnc3c(Nc4cccc(N)c4)ncnc32)cc1`, the Activity worked out at 0.56 mm.

A further test relates to Mus musculus. As to the kind of experiment: Effect on oxazolone-induced delayed type hypersensitivity in mouse assessed as ear thickness at 50 or 150 mg/kg, po after 7 days challenged with oxazolone on day 3. The test is classed as functional, organism-based. Also on record: dose 150 mg/kg. The gist of the method: (§4)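 Oxazolone DTH protocol: 50 ll oxazolone applied to the right ear surface, challenged day 3 and day 10. Ear thickness measured days 4–7 and 11–14. Compound given orally at 50 or 150 mg/kg daily from day 0 to day 13. Hydrocortisone served as comparator.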
Consider `Nc1ccc(CCn2cnc3c(Nc4cccc(N)c4)ncnc32)cc1`, for which the outcome was Active.

A further test relates to Mus musculus. As to the kind of experiment: Effect on oxazolone-induced delayed type hypersensitivity in mouse assessed as ear thickness at 50 or 150 mg/kg, po after 14 days challenged with oxazolone on day 10. The test is classed as functional, organism-based. Further details: dose 150 mg/kg. The gist of the method:
as §4
`Nc1ccc(CCn2cnc3c(Nc4cccc(N)c4)ncnc32)cc1`: the outcome was Active.

Another test relates to Rattus norvegicus. Nature of the test: Reduction in synovitis damage in Freund's adjuvant-induced arthritis Lewis rat model at 25 mg/kg, iv after 21 days relative to control. The test is classed as functional. Further details: scale not given: the % may be the effect or the level left. Put shortly: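 Female Lewis rats; arthritis induced by footpad injection of lyophilized Mycobacterium butyricum in mineral oil, monitored for 3 weeks. Intravenous dosing on days −3, −2, −1 pre-adjuvant and days 10, 11, 12 post-adjuvant; body weight recorded. Arthritis (inflammatory) index derived from joint circumference in mm via a geometric formula; incidence and severity scored.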
Consider `CN(Cc1cnc2nc(N)nc(N)c2n1)c1ccc(C(=O)N[C@@H](CCC(=O)O)C(=O)O)cc1` [METHOTREXATE], for which the Activity amounted to 20%.

Regarding `Nc1ccc(CCn2cnc3c(Nc4cccc(N)c4)ncnc32)cc1`, the Activity came to 25%.

The subject of a further test is Rattus norvegicus. As to the kind of experiment: Reduction in synovitis damage in Freund's adjuvant-induced arthritis Lewis rat model at 50 mg/kg, po after 21 days relative to control. The test is classed as functional. Also on record: scale not given: the % may be the effect or the level left.
Take `Nc1ccc(CCn2cnc3c(Nc4cccc(N)c4)ncnc32)cc1`: the Activity was 30%.
